Rows were chosen to be rich in hits. Some 1.9% of all compounds tested hit in one or more screens of this group.
Runt-CBFb FRET – inhibitors of human RUNX1 Runt domain binding to CBFb | Q01196+Q13951 | Cerulean-Runt/Venus-CBFb FRET ratio 530/480, 1 h | inhibition, % at 20 µM | 0.46% of 220,000 active;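 active means inhibition over about 50% at 20 µM in the single-dose screen, limit read from the data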
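Schedule: protein complex preformed 1 h, compound exposure 1 h, room temperature, dark; test system: Cerulean-labeled Runt domain protein; amount: 100 nM per protein; buffer or medium: Tris 50 mM pH 7.5, KCl, K2SO4, 0.01% BSA; read-out: loss of energy transfer signal; detection: FRET fluorescence; controls: 5 µM unlabeled CBFb as full-inhibition high control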
Runt-SMMHC FRET – inhibitors of human RUNX1 Runt domain binding to CBFb-SMMHC; Q01196+Q13951; Cerulean-Runt/Venus-CBFb-SMMHC FRET ratio 530/480, 1 h; inhibition, % at 20 µM; 0.74% of 220,000 active;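 active means mean inhibition across duplicate retests at 20 µM reaching about 50%, limit read from the data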;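 further: inhibitors lower the FRET ratio by blocking Runt binding to CBFb-SMMHC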
Hck Nef HTS – human Hck-Nef kinase inhibition | P08631 | Recombinant Hck-YEEI plus Nef, Z-Lyte FRET kinase assay | inhibition, % at 20 µM | 0.68% of 220,000 active;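 active means Hck-Nef kinase inhibition above about 50%, limit read from the data; inactive means inhibition below that limit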
Target sequence (P08631 whole entry, looked up): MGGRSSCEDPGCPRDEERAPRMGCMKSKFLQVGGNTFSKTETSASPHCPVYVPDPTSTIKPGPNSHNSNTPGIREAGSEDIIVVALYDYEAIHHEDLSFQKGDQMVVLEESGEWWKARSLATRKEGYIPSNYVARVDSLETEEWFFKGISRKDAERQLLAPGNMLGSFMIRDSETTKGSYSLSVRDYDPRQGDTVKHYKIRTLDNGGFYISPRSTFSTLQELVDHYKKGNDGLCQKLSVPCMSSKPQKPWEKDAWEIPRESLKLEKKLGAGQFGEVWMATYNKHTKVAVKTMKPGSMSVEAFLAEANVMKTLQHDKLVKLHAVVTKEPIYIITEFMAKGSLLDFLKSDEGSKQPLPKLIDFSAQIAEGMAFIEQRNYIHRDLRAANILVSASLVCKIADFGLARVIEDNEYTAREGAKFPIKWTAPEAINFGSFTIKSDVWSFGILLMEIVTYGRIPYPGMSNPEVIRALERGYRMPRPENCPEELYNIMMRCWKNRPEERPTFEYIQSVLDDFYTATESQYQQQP
TbHK1 inh – blocks Trypanosoma brucei hexokinase 1 activity; recombinant TbHK1, G6PDH-coupled NADH A340; inhibition, % at 10 µM; 0.11% of 220,000 active; AID 1430;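 active means inhibition of 50% or more in the single-dose primary screen; inactive means inhibition below 50%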
RanGTP-Impb inh – inhibitors of RanGTP-importin-beta interaction, primary screen, biochemical, FRET, CFP-Ran, YFP-importin-beta, homogeneous; cell-free CFP-Ran/YFP-importin-beta FRET ratio; inhibition, % (test concentration not listed); 1.1% of 300,000 active; AID 2216;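 active means more than half of the replicate wells show a fall in the fluorescence ratio signal beyond about 16%, limit read from the data, passing the limit was not always enough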
Hck Nef conf – Hck-Nef kinase inhibition, confirmation. 28% of 1,300 active. Recombinant Hck-YEEI:Nef, Z-Lyte FRET kinase assay. AID 463188. shares compounds with Hck Nef HTS. calls only at 10 µM;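 active means average inhibition of at least 50%, with Z-scores no higher than 3 in both the phospho-tyrosine peptide and fluorescence counterscreens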
A number is an active result.

Cc1c(C)c2cc(Cl)c(O)c(CN3CCCCC3)c2oc1=O was read as Runt-CBFb FRET inactive, Runt-SMMHC FRET 88.7, Hck Nef HTS 66.9, TbHK1 inh inactive, RanGTP-Impb inh inconclusive and Hck Nef conf inactive.
Screening CCn1nc(NC(=O)C2CCCO2)c2cc3cccc(C)c3nc21 (stereo not drawn) returned Runt-CBFb FRET inactive, Runt-SMMHC FRET 81.0, Hck Nef HTS 55.1, TbHK1 inh inactive, RanGTP-Impb inh 57.7 and Hck Nef conf inactive.
For Cn1c(NC(=O)c2cc(-c3ccc4c(c3)OCO4)nc3ccccc23)cc(=O)n(C)c1=O the results were Runt-CBFb FRET 61.5, Runt-SMMHC FRET inactive, Hck Nef HTS inactive, TbHK1 inh inactive and RanGTP-Impb inh inactive.
For CC(=O)Nc1ccc(NC(=O)c2cccc(-c3cc4ccccc4oc3=O)c2)cc1 the results were Runt-CBFb FRET inactive, Runt-SMMHC FRET inactive, Hck Nef HTS inactive, TbHK1 inh inactive and RanGTP-Impb inh inactive.
Screening CNc1nc(-c2cccs2)cc(C(F)(F)F)c1C#N returned Runt-CBFb FRET inactive, Runt-SMMHC FRET 88.1, Hck Nef HTS 103.5, TbHK1 inh inactive, RanGTP-Impb inh 109.3 and Hck Nef conf inactive.
CCCN(CC1CC1)C(=O)CSc1nnc(-c2cc(-c3cccs3)nc3ccccc23)o1 was read as Runt-CBFb FRET inactive, Runt-SMMHC FRET inactive, Hck Nef HTS inactive, TbHK1 inh inactive and RanGTP-Impb inh inactive.
Screening CCCc1cc(SCC(=O)Nc2c(C)n(C)n(-c3ccccc3)c2=O)n2c(nc3ccccc32)c1C#N returned Runt-CBFb FRET inactive, Runt-SMMHC FRET inactive, Hck Nef HTS inactive, TbHK1 inh inactive and RanGTP-Impb inh inactive.
Cc1cccn2c(=O)c3cc(C(=O)NCCCOC(C)C)sc3nc12 was read as RanGTP-Impb inh inactive.
For COc1ccc2nc(C)cc(SCC(=O)N/N=C/c3cccc4ccccc34)c2c1 the results were Runt-CBFb FRET inactive, Runt-SMMHC FRET inactive, Hck Nef HTS 91.3, TbHK1 inh inactive, RanGTP-Impb inh inactive and Hck Nef conf inactive.
Cc1cc(C(=O)OCn2nnc3ccccc3c2=O)c(C)n1-c1ccccc1 was read as Runt-CBFb FRET inactive, Runt-SMMHC FRET inactive, Hck Nef HTS inactive, TbHK1 inh inactive and RanGTP-Impb inh inactive.
Screening Cc1ccc(O)c(N=Cc2cc(Cc3ccccc3)cc([N+](=O)[O-])c2O)c1 returned Runt-CBFb FRET inactive, Runt-SMMHC FRET inactive, Hck Nef HTS 61.6, TbHK1 inh inactive, RanGTP-Impb inh inactive and Hck Nef conf inactive.
Screening Cc1ccc(Nc2nc(N)c([N+](=O)[O-])c(NCc3ccco3)n2)cc1C returned Runt-CBFb FRET inactive, Runt-SMMHC FRET inactive, Hck Nef HTS inactive, TbHK1 inh inactive and RanGTP-Impb inh inactive.
Screening Cc1ccc(S(=O)(=O)c2cc3c(=O)n4cccc(C)c4nc3n(CC3CCCO3)c2=N)cc1C (stereo not drawn) returned Runt-CBFb FRET 66, Runt-SMMHC FRET 88, Hck Nef HTS inactive, TbHK1 inh inactive and RanGTP-Impb inh 137.
Screening O=C(CCc1ccccc1)OCCOC(=O)CCc1ccccc1 returned RanGTP-Impb inh inactive.
CCOC(CCNC(=O)c1cn(CC(C)C)c(=O)c2c1c1ccccc1n2C)OCC was read as RanGTP-Impb inh inactive.
O=c1[nH][nH]cc1C=Nc1ccc(Oc2ccccc2)cc1 was read as Runt-CBFb FRET inactive, Runt-SMMHC FRET inactive, Hck Nef HTS 163.8, TbHK1 inh inactive, RanGTP-Impb inh inactive and Hck Nef conf active.
CCOC(=O)N/N=C/C=C/c1ccccc1 was read as Runt-CBFb FRET inactive, Runt-SMMHC FRET inactive, Hck Nef HTS inactive, TbHK1 inh inactive and RanGTP-Impb inh inactive.
`Cc1cc(Cl)c2oc(C(=O)N(C)Cc3nccn3C)c(C)c2c1` gave RanGTP-Impb inh inactive.
`CC(=O)c1ccc(S(=O)(=O)NCc2ccc(C(=O)NCC(c3ccccc3)N(C)C)cc2)cc1` (stereo not drawn) gave RanGTP-Impb inh inactive.
`O=C(CCN1C(=O)S/C(=C/c2ccccc2)C1=O)Nc1ccc(O)c(C(=O)O)c1` gave RanGTP-Impb inh inactive.
For Cc1ccc(S(=O)(=O)N=S(CCO)CCO)cc1 the results were Runt-CBFb FRET inactive, Runt-SMMHC FRET inactive, Hck Nef HTS inactive, TbHK1 inh inactive and RanGTP-Impb inh inactive.
Screening C=COc1ccc(N2C(=O)c3ccccc3OC2C)cc1 (stereo not drawn) returned RanGTP-Impb inh inactive.
Screening CC1=NOC(=O)/C1=C\c1ccc(-c2ccccc2Br)o1 returned Runt-SMMHC FRET inactive, Hck Nef HTS 51.7, TbHK1 inh inactive, RanGTP-Impb inh inactive and Hck Nef conf inactive.
For COc1ccc(-c2cc(-c3ccco3)[nH]c(=O)c2C#N)cc1OC the results were Runt-CBFb FRET inactive, Runt-SMMHC FRET inactive, Hck Nef HTS 53.4, TbHK1 inh inactive, RanGTP-Impb inh inactive and Hck Nef conf inactive.
Screening COC(=O)c1sc(-c2ccc(C(C)(C)C)cc2)cc1NC(=O)c1ccccc1C(=O)O returned Runt-CBFb FRET inactive, Runt-SMMHC FRET inactive, Hck Nef HTS 81.7, TbHK1 inh inactive, RanGTP-Impb inh inactive and Hck Nef conf active.
Oc1ccc(Cl)cc1N=Cc1sc2ccccc2c1Cl was read as Runt-SMMHC FRET inactive, Hck Nef HTS inactive, TbHK1 inh inactive and RanGTP-Impb inh inconclusive.
`OC1CCN(c2cc(-c3ccccc3)nc3cc(-c4ccc(F)cc4)nn23)CC1` gave Runt-CBFb FRET inactive, Runt-SMMHC FRET inactive, Hck Nef HTS inactive, TbHK1 inh inactive and RanGTP-Impb inh inactive.
Screening COc1cc(NC(=S)Nc2ccccn2)cc(OC)c1OC returned Runt-CBFb FRET inactive, Runt-SMMHC FRET inactive, Hck Nef HTS 80.6, TbHK1 inh inactive, RanGTP-Impb inh inactive and Hck Nef conf active.
`CC1(C)CC(=O)C2=C(C1)OC1=C(C(=O)CC(C)(C)C1)C2c1ccc(O)c([N+](=O)[O-])c1` gave Runt-CBFb FRET inactive, Runt-SMMHC FRET inactive, Hck Nef HTS inactive, TbHK1 inh inactive and RanGTP-Impb inh inactive.
Screening Cc1ccc(NNc2c(C)nc3ccccc3nc2=O)cc1 returned Runt-CBFb FRET inactive, Runt-SMMHC FRET inactive, Hck Nef HTS 149.1, TbHK1 inh inactive, RanGTP-Impb inh inactive and Hck Nef conf inactive.
`Cc1cc(SCC(=O)OCC(=O)c2c(N)n(C)c(=O)n(C)c2=O)c(C)cc1Br` gave Runt-CBFb FRET inactive, Runt-SMMHC FRET inactive, Hck Nef HTS 55.0, TbHK1 inh inactive, RanGTP-Impb inh inactive and Hck Nef conf inactive.
For COc1ccc(OC)c(/C=N/NC(=O)CC(=O)NCc2ccccc2)c1 the results were Runt-CBFb FRET inactive, Runt-SMMHC FRET inactive, Hck Nef HTS 56.5, TbHK1 inh inactive, RanGTP-Impb inh inactive and Hck Nef conf inactive.
For COc1cc2ncnc(NCc3cccs3)c2cc1OC the results were Runt-CBFb FRET inactive, Runt-SMMHC FRET inactive, Hck Nef HTS 57, TbHK1 inh inactive, RanGTP-Impb inh inactive and Hck Nef conf inactive.
Cc1ccc2nc(C)cc(N3CCOCC3)c2c1 was read as Runt-CBFb FRET inactive, Runt-SMMHC FRET inactive, Hck Nef HTS inactive, TbHK1 inh inactive and RanGTP-Impb inh inactive.
